Experimental data from ChEMBL document CHEMBL5724801, “EUbOPEN Chemogenomics Library - Multiplex” (2024).
Where “and” joins values, the source holds several entries; their conditions need not be identical. Equal values may be shown once.

Tested on: Fibroblast
Assay: Multiplex assay against human fibroblast
Type: toxicity, cell-based
Summary of the method: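 On a CQ1 microscope at 37°C and 5% CO2, live cells were imaged after compound addition. They had been stained at seeding with Hoechst33342, BioTracker Green Microtubule Cytoskeleton Dye, MitoTracker Red and Annexin V Alexa Fluor 680. CellPathfinder machine-learning gating assigned cells to Hoechst high-intensity objects or normal cells, normal cells to healthy, pyknosed or fragmented nuclei, and pyknosed cells to mitotic or apoptotic. Tubulin, mitochondrial-mass and membrane-permeability phenotypes are per cents of healthy-nucleus cells.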

[1] = 12 h, 1 µM, compound concentration 1 uM
[2] = 12 h, 10 µM, compound concentration 10 uM
[3] = 24 h, 1 µM, compound concentration 1 uM
[4] = 24 h, 10 µM, compound concentration 10 uM
[5] = 48 h, 1 µM, compound concentration 1 uM
[6] = 48 h, 10 µM, compound concentration 10 uM

Cc1nn(C)c2nc(NNC(=O)Nc3cc(Cl)nc(Cl)c3)cc(C(C)C)c12
Population Apoptotic (%) [1]: 62% and 37%
Population Fragmented Nuclei (%) [1]: 15% and 31%
Population Healthy Nuclei (%) [1]: 68% and 53%
Population Hoechst High Intensity Objects (%) [1]: 3% and 2%
Population Membrane Permeable-Phenotype (%) [1]: 0%
Population Mitochondria Different-Phenotype (%) [1]: 4% and 7%
Population Mitotic Cells (%) [1]: 37% and 62%
Population Normal (%) [1]: 96% and 97%
Population Pyknosed Nuclei (%) [1]: 15%
Population Tubulin-Different-Phenotype (%) [1]: 27% and 46%
Total Cell Count [1]: 178 and 179
Population Apoptotic (%) [2]: 53% and 21%
Population Fragmented Nuclei (%) [2]: 12% and 33%
Population Healthy Nuclei (%) [2]: 63% and 56%
Population Hoechst High Intensity Objects (%) [2]: 3% and 7%
Population Membrane Permeable-Phenotype (%) [2]: 2% and 5%
Population Mitochondria Different-Phenotype (%) [2]: 15% and 6%
Population Mitotic Cells (%) [2]: 46% and 78%
Population Normal (%) [2]: 96% and 92%
Population Pyknosed Nuclei (%) [2]: 23% and 10%
Population Tubulin-Different-Phenotype (%) [2]: 89%
Total Cell Count [2]: 139 and 140
Population Apoptotic (%) [3]: 59% and 62%
Population Fragmented Nuclei (%) [3]: 18% and 21%
Population Healthy Nuclei (%) [3]: 68%
Population Hoechst High Intensity Objects (%) [3]: 1% and 2%
Population Membrane Permeable-Phenotype (%) [3]: 1% and 2%
Population Mitochondria Different-Phenotype (%) [3]: 3% and 6%
Population Mitotic Cells (%) [3]: 40% and 37%
Population Normal (%) [3]: 98% and 97%
Population Pyknosed Nuclei (%) [3]: 12% and 9%
Population Tubulin-Different-Phenotype (%) [3]: 29% and 50%
Total Cell Count [3]: 176 and 174
Population Apoptotic (%) [4]: 52% and 25%
Population Fragmented Nuclei (%) [4]: 12% and 28%
Population Healthy Nuclei (%) [4]: 69% and 61%
Population Hoechst High Intensity Objects (%) [4]: 4% and 8%
Population Membrane Permeable-Phenotype (%) [4]: 1% and 0%
Population Mitotic Cells (%) [4]: 47% and 75%
Population Normal (%) [4]: 95% and 91%
Population Pyknosed Nuclei (%) [4]: 18% and 9%
Population Tubulin-Different-Phenotype (%) [4]: 95% and 89%
Total Cell Count [4]: 130 and 132
Population Apoptotic (%) [5]: 71% and 57%
Population Fragmented Nuclei (%) [5]: 18% and 34%
Population Healthy Nuclei (%) [5]: 73% and 62%
Population Hoechst High Intensity Objects (%) [5]: 1% and 2%
Population Membrane Permeable-Phenotype (%) [5]: 1% and 2%
Population Mitochondria Different-Phenotype (%) [5]: 2%
Population Mitotic Cells (%) [5]: 28% and 42%
Population Normal (%) [5]: 98% and 97%
Population Pyknosed Nuclei (%) [5]: 7% and 3%
Population Tubulin-Different-Phenotype (%) [5]: 30% and 36%
Total Cell Count [5]: 188 and 184
Population Apoptotic (%) [6]: 93% and 62%
Population Fragmented Nuclei (%) [6]: 16% and 38%
Population Healthy Nuclei (%) [6]: 70% and 56%
Population Hoechst High Intensity Objects (%) [6]: 8% and 3%
Population Membrane Permeable-Phenotype (%) [6]: 2%
Population Normal (%) [6]: 91% and 96%
Population Pyknosed Nuclei (%) [6]: 13% and 5%
Population Tubulin-Different-Phenotype (%) [6]: 96% and 85%
Total Cell Count [6]: 129 and 155
